A short description of assay [1]: HUVEC growth inhibition – cell-based, human, primary screen (AID 575).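 Also: 100% = median of untreated cell wells with 0.1% DMSO on each plate.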 The conditions noted are these: HUVEC proliferation, CellTiter-Glo luminescence, 72 h; at 10 µM; stronger effect = lower value. The method in brief:
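Assay system: Primary human umbilical vein endothelial cells | Quantity: 1250 cells per well | Medium: Supplemented EBM, 2% fetal bovine serum | Detection: CellTiter-Glo luminescence measuring cellular ATP | Read-out: % viability vs DMSO wells | Plate: Collagen-coated 384-well format | Times: 72 h exposure, 37 °C, 5% CO2, 30 min RT equilibration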
On the technique in general: Cellular ATP, detected with luciferase, serves as a proxy for viable cell number.

The nature of assay [2]: growth inhibitors of H69AR lung tumor, primary screen, human, duplicate replicates (AID 580;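 active = viability at or under a set limit in both replicates, limit being median viability minus 3 SD, cut at about 48% in these data, passing the limit was not always enough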;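 also: 100% = mean luminescence of untreated wells and 0% = no signal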). The conditions noted are these: H69AR lung tumor cells viability, ATP luminescence, 72 h; at 10 µM; stronger effect = lower value.
Assay [3] can be described thus: reversal of MRP1-mediated doxorubicin resistance, pilot screen, H69AR cells, doxorubicin co-treatment (AID 601;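 active = viability loss from added drug above about 55%, and viability with drug at most 40%, in both replicates, limit read from the data, passing the limit was not always enough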). The conditions noted are these: CellTiter-Glo, 72 h, at 10 µM; for differential viability (reversal): stronger effect = higher value.
Assay [4] in a line: 384-well plate pilot, post-Golgi transport modulator project, inhibition of yeast transport mutant growth (AID 636; in the data active = inhibition above about 31%). The conditions noted are these: absorbance 615 nm, about 18 h, stronger effect = higher value.
Assay [5] can be described thus: growth suppression of yeast trafficking mutant, preliminary HTS, modulators of trafficking downstream of Golgi apparatus project, 1536-format plate, OD 615 nm (AID 637; in the data active = inhibition above about 30%). The conditions noted are these: yeast transport mutant growth, absorbance 615 nm, 18 h; stronger effect = higher value.
The mark [6] stands for this setting: H69AR cells + 2 uM doxorubicin, measured here: viability with 2 uM doxorubicin, stronger effect = lower value.
Setting [7] is: H69AR cells, compound alone cytotoxicity.

The source made the active and inactive calls.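 The calls were made as follows, unless noted: active = viability at or below 30% in both replicate assays; inconclusive = viability at or below 30% in just one of the two assays; inactive = the rest.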 Peptide text beside a SMILES is read from it. * marks the point of attachment. Boc = CC(C)(C)OC(=O)*

Regarding `CCOC(=O)c1nnn(-c2nonc2NC(C)=O)c1C`, the viability (commonly a read-out of living cells in per cent, often relative to untreated cells) in assay [1] is 91.7% (inactive); in assay [2], 98.2% (inactive); in assay [3] (setting [6]), 96.5%; in assay [3] (setting [7]) it was 98.2%. Besides, the differential viability (reversal) in assay [3] (H69AR cells + 2 uM doxorubicin) is 1.68% (inactive). In addition, the values for the inhibition in assay [4] and in assay [5] were -0.65% (inactive) and -4.13% (inactive), respectively.
As to `O=C(O)C1C2CCC(C2)C1C(=O)NCCCn1ccnc1` (stereo not given), the viability in assay [1] is 112% (inactive); in assay [2], 90.6% (inactive); in assay [3] (setting [6]), 84.4%; in assay [3] (setting [7]), 90.6%. Moreover, the differential viability (reversal) in assay [3] (H69AR cells + 2 uM doxorubicin) was 6.16% (inactive). For the same compound, the inhibition (in general, the drop in the measured response relative to a control, in per cent) in assay [4] was -7.24% (inactive); in assay [5], -0.79% (inactive).
For the compound `Cc1ccc(CC23CN4CCN(CC(C4)C2O)C3)c(C)c1` (stereo not given), the viability was 109% (inactive) in assay [1], 94.6% (inactive) in assay [2], 86.1% in assay [3] (setting [6]) and 94.6% in assay [3] (setting [7]). For the same compound, the differential viability (reversal) in assay [3] (H69AR cells + 2 uM doxorubicin) is 8.52% (inactive). The inhibition is -2.37% (inactive) in assay [4] and 3.02% (inactive) in assay [5].
Turning to `CN(Cc1nc(-c2ccncc2)no1)S(=O)(=O)c1ccc(Br)cc1`, the viability is 90.4% (inactive) in assay [1], 89.6% (inactive) in assay [2], 93.9% in assay [3] (setting [6]) and 89.6% in assay [3] (setting [7]). The differential viability (reversal) in assay [3] (H69AR cells + 2 uM doxorubicin) is -4.28% (inactive). For the same compound, the inhibition in assay [4] is -5.32% (inactive); in assay [5], 1.75% (inactive).
For `Cc1ccc(NC(=O)c2ccco2)cc1NC(=O)CSc1nnc(-c2cccs2)n1C`, the viability in assay [1] was 112% (inactive); in assay [2], 99.8% (inactive); in assay [3] (setting [6]), 76.4%; in assay [3] (setting [7]), 99.8%. Moreover, the differential viability (reversal) in assay [3] (H69AR cells + 2 uM doxorubicin) is 23.4% (inactive). Besides, the inhibition was -6.13% (inactive) in assay [4] and 2.38% (inactive) in assay [5].
With `CC(C)(C)OC(=O)N1CCCC1C(=O)N1CCCC1C(=O)N1CCCC1C(=O)O` (stereo not drawn) (Boc-Pro-Pro-Pro-OH; configuration not given here), the viability is 101% (inactive) in assay [1], 97.9% (inactive) in assay [2], 94.8% in assay [3] (setting [6]) and 97.9% in assay [3] (setting [7]). Moreover, the differential viability (reversal) in assay [3] (H69AR cells + 2 uM doxorubicin) was 3.05% (inactive). For the same compound, the inhibition was -5.06% (inactive) in assay [4] and -0.95% (inactive) in assay [5].
`O=C(CN1C(=O)COc2ccccc21)NCCCN1CCc2ccccc2C1`: the viability in assay [1] is 83.2% (inactive); in assay [2], 94.8% (inactive); in assay [3] (setting [6]), 83.2%; in assay [3] (setting [7]), 94.8%. In addition, the differential viability (reversal) in assay [3] (H69AR cells + 2 uM doxorubicin) is 11.6% (inactive). The inhibition is -1.69% (inactive) in assay [4] and 9.05% (inactive) in assay [5].
With `CCOC(=O)c1cc2oc(C)cc2n1CC(=O)OC1CCCCC1`, the viability is 90.9% (inactive) in assay [1], 87.3% (inactive) in assay [2], 86.8% in assay [3] (setting [6]) and 87.3% in assay [3] (setting [7]). The differential viability (reversal) in assay [3] (H69AR cells + 2 uM doxorubicin) is 0.485% (inactive). Moreover, the values for the inhibition in assay [4] and in assay [5] were -2.73% (inactive) and 5.24% (inactive), respectively.
With `CSc1nc2ccc(S(=O)(=O)N3CCOCC3)cc2s1`, the viability in assay [1] was 101% (inactive); in assay [2], 89.9% (inactive); in assay [3] (setting [6]), 94.4%; in assay [3] (setting [7]) it was 89.9%. The differential viability (reversal) in assay [3] (H69AR cells + 2 uM doxorubicin) is -4.54% (inactive). Besides, the inhibition was -6.53% (inactive) in assay [4] and 2.06% (inactive) in assay [5].
Turning to `O=C(c1ccco1)N1CCN(C(=O)c2ccc(Cn3cc(Br)cn3)o2)CC1`, the viability is 91% (inactive) in assay [1], 79.7% (inactive) in assay [2], 92.4% in assay [3] (setting [6]) and 79.7% in assay [3] (setting [7]). Also, the differential viability (reversal) in assay [3] (H69AR cells + 2 uM doxorubicin) was -12.7% (inactive). In addition, the inhibition is -2.11% (inactive) in assay [4] and 2.86% (inactive) in assay [5].
Turning to `Oc1ccc(-c2onc(C(F)(F)F)c2-c2cscn2)c(O)c1`, the viability was 108% (inactive) in assay [1], 103% (inactive) in assay [2], 97.3% in assay [3] (setting [6]) and 103% in assay [3] (setting [7]). Moreover, the differential viability (reversal) in assay [3] (H69AR cells + 2 uM doxorubicin) is 5.71% (inactive). In addition, the inhibition was -2.99% (inactive) in assay [4] and 4.92% (inactive) in assay [5].
With `c1ccc(-c2nc3nonc3c3nc4ccccc4n23)cc1`, the viability in assay [1] is 93.8% (inactive); in assay [2], 88.8% (inactive); in assay [3] (setting [6]), 90.8%; in assay [3] (setting [7]) it was 88.8%. In assay [3] (H69AR cells + 2 uM doxorubicin), the differential viability (reversal) is -1.96% (inactive). In addition, the inhibition was -6.27% (inactive) in assay [4] and 1.9% (inactive) in assay [5].
`CCc1nccn1S(=O)(=O)c1ccc2ccc(C)cc2c1`: the viability is 105% (inactive) in assay [1], 91.3% (inactive) in assay [2], 93.5% in assay [3] (setting [6]) and 91.3% in assay [3] (setting [7]). Besides, the differential viability (reversal) in assay [3] (H69AR cells + 2 uM doxorubicin) is -2.18% (inactive). For the same compound, the inhibition in assay [4] was 2.24% (inactive); in assay [5], -3.49% (inactive).
Regarding `Cc1cc2c(c(=O)n1CCN(C)C)C(c1ccncc1)C(C#N)=C(N)O2` (stereo not given), the viability was 103% (inactive) in assay [1], 103% (inactive) in assay [2], 102% in assay [3] (setting [6]) and 103% in assay [3] (setting [7]). In addition, in assay [3] (H69AR cells + 2 uM doxorubicin), the differential viability (reversal) was 0.98% (inactive). For the same compound, the inhibition is -2.37% (inactive) in assay [4] and -6.51% (inactive) in assay [5].
As for `Cc1ccc(C)c(C(=O)NC2CC(C)(C)NC(C)(C)C2)c1`, the viability in assay [1] was 98.5% (inactive); in assay [2], 86.7% (inactive); in assay [3] (setting [6]), 87.3%; in assay [3] (setting [7]) it was 86.7%. Also, the differential viability (reversal) in assay [3] (H69AR cells + 2 uM doxorubicin) is -0.525% (inactive). Besides, the inhibition is -5.71% (inactive) in assay [4] and -6.98% (inactive) in assay [5].
`Cc1cc(C)n(-c2nc(C)nc3c2cnn3-c2ccccc2)n1`: the viability in assay [1] was 87.4% (inactive); in assay [2], 87.3% (inactive); in assay [3] (setting [6]), 88.8%; in assay [3] (setting [7]) it was 87.3%. For the same compound, the differential viability (reversal) in assay [3] (H69AR cells + 2 uM doxorubicin) was -1.5% (inactive). In addition, the values for the inhibition in assay [4] and in assay [5] were -3.77% (inactive) and 6.19% (inactive), respectively.
In the case of `CCOc1ncccc1C(=O)Nc1ccc2c(C)cc(=O)oc2c1`, the viability was 84.1% (inactive) in assay [1], 93.5% (inactive) in assay [2], 92.4% in assay [3] (setting [6]) and 93.5% in assay [3] (setting [7]). The differential viability (reversal) in assay [3] (H69AR cells + 2 uM doxorubicin) is 1.12% (inactive). For the same compound, the inhibition in assay [4] was -3.77% (inactive); in assay [5], 6.51% (inactive).
Turning to `CC(=O)Nc1ccc(NC2=CC(=O)CC(C)(C)C2)cc1`, the viability was 109% (inactive) in assay [1], 109% (inactive) in assay [2], 85% in assay [3] (setting [6]) and 109% in assay [3] (setting [7]). For the same compound, in assay [3] (H69AR cells + 2 uM doxorubicin), the differential viability (reversal) is 24.2% (inactive). The figures for the inhibition in assay [4] and in assay [5] were -3.38% (inactive) and 5.08% (inactive), respectively.
As for `CN(C)S(=O)(=O)N1CCN(S(=O)(=O)c2ccc(F)cc2)CC1`, the viability in assay [1] is 90.7% (inactive); in assay [2], 101% (inactive); in assay [3] (setting [6]) it was 96.1%; in assay [3] (setting [7]), 101%. The differential viability (reversal) in assay [3] (H69AR cells + 2 uM doxorubicin) is 4.42% (inactive). Further, the values for the inhibition in assay [4] and in assay [5] were 2.8% (inactive) and -2.22% (inactive), respectively.
Regarding `O=C1CC(Sc2nnc(-c3ccccc3)o2)C(=O)N1c1ccccc1` (stereo not given), the viability was 96.3% (inactive) in assay [1], 2.27% (active) in assay [2], 9.04% in assay [3] (setting [6]) and 2.27% in assay [3] (setting [7]). Moreover, in assay [3] (H69AR cells + 2 uM doxorubicin), the differential viability (reversal) was -6.77% (inactive). Further, the inhibition in assay [4] was -6.13% (inactive); in assay [5], -1.11% (inactive).

Source of the values: PubChem BioAssay.
